Measured values from ChEMBL document CHEMBL1144149, “DNA polymerase beta inhibitors from Tetracera boiviniana” (J Nat Prod, 1999).

How the values were obtained:
[1] = Cytotoxicity against mouse P388D1 cells at 10 uM after 6 hrs by trypan blue exclusion assay; format: functional
How it was run: (§1)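 P-388D1 suspension cells were grown in DMEM (4500 mg glucose/L) with 10% donor horse serum and antibiotics at 37 °C in 5% CO2. Cells at ca. 5 × 10^5 cells/mL were stabilized for 1 h, then exposed to compound alone or together with 75 nM bleomycin (blenoxane) for 6 h. Final DMSO was 0.25%. Viability was read by trypan blue exclusion as % of control.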

[2] = test system: P388D1; assay: Potentiation of 75 nM bleomycin induced cytotoxicity in mouse P388D1 cells at 10 uM assessed as cell viability after 6 hrs by trypan blue exclusion assay; format: functional; how it was run: as §1
[3] = molecular target: DNA polymerase beta (Rattus norvegicus) (UniProt P06766); conditions: 50 ug/mL
[4] = molecular target: DNA polymerase beta (Rattus norvegicus) (UniProt P06766); conditions: 10 ug/mL

## C=C(C)[C@@H]1CC[C@]2(C(=O)O)CC[C@]3(C)[C@H](CC[C@@H]4[C@@]5(C)CC[C@H](O)C(C)(C)[C@@H]5CC[C@]43C)[C@@H]12 [BETULINIC ACID]
[1]
  Activity: 99%
[2]
  Activity: 70%
[3]
  inhibition: 96%
[4]
  inhibition: 63%
